From ChEMBL document CHEMBL3804761, “Synthesis of a stable and orally bioavailable englerin analogue” (Bioorg Med Chem Lett, 2016)

Key:
Assay type in all cases: functional
KM12 = assay: Growth inhibition of human KM12 cells assessed as cell growth at 10 uM incubated for 48 hrs by sulforhodamine B assay relative to control; details: KM12, 48 h, read-out: Activity
Outline: (§1)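 Run in the standard NCI 60-cell-line screen. Cells were exposed to drug for two days, and the read-out was sulforhodamine B staining. Compound was tested at a single final concentration of 10 µM in every line, and results are reported as growth percent.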

[1] = Growth inhibition of human SNB75 cells assessed as cell growth at 10 uM incubated for 48 hrs by sulforhodamine B assay relative to control; details: SNB-75, 48 h, read-out: Activity; outline: as §1
SK-MEL-5 = assay: Growth inhibition of human SK-MEL-5 cells assessed as cell growth at 10 uM incubated for 48 hrs by sulforhodamine B assay relative to control; details: SK-MEL-5, 48 h, read-out: Activity; outline: as §1
[2] = Growth inhibition of human IGROV1 cells assessed as cell growth at 10 uM incubated for 48 hrs by sulforhodamine B assay relative to control; details: IGROV-1, 48 h, read-out: Activity; outline: as §1
NCI/ADR-RES = assay: Growth inhibition of human NCI/ADR-RES cells assessed as cell growth at 10 uM incubated for 48 hrs by sulforhodamine B assay relative to control; details: read-out: Activity; outline: as §1
786-0 = assay: Growth inhibition of human 786-0 cells assessed as cell growth at 10 uM incubated for 48 hrs by sulforhodamine B assay relative to control; details: 786-0, 48 h, read-out: Activity; outline: as §1
ACHN [3] = assay: Growth inhibition of human ACHN cells assessed as cell growth at 10 uM incubated for 48 hrs by sulforhodamine B assay relative to control; details: read-out: Activity; outline: as §1
[4] = Growth inhibition of human Caki1 cells assessed as cell growth at 10 uM incubated for 48 hrs by sulforhodamine B assay relative to control; details: CAKI-1, 48 h, read-out: Activity; outline: as §1
[5] = Growth inhibition of human PC3 cells assessed as cell growth at 10 uM incubated for 48 hrs by sulforhodamine B assay relative to control; details: PC-3, 48 h, read-out: Activity; outline: as §1
MCF7 [6] = assay: Growth inhibition of human MCF7 cells assessed as cell growth at 10 uM incubated for 48 hrs by sulforhodamine B assay relative to control; details: MCF7, 48 h, read-out: Activity; outline: as §1
[7] = Growth inhibition of human BT549 cells assessed as cell growth at 10 uM incubated for 48 hrs by sulforhodamine B assay relative to control; details: BT-549, 48 h, read-out: Activity; outline: as §1
MDA-MB-468 = assay: Growth inhibition of human MDA-MB-468 cells assessed as cell growth at 10 uM incubated for 48 hrs by sulforhodamine B assay relative to control; details: MDA-MB-468, 48 h, read-out: Activity; outline: as §1
[8] = Growth inhibition of human HOP62 cells incubated for 48 hrs by sulforhodamine B assay; details: HOP-62, 48 h
Outline: (§2)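 NCI 60-cell-line panel, standard protocol. Cells exposed to compound for two days, growth read by sulforhodamine B staining. Tested at five 10-fold dilutions, top concentration 100 µM, to give dose-response curves.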

U-251 = assay: Growth inhibition of human U251 cells incubated for 48 hrs by sulforhodamine B assay; details: U-251, 48 h
Outline: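 Tested in the standard NCI 60-cell-line protocol with two-day drug exposure and a sulforhodamine B endpoint. Compounds were first screened at a single final concentration of 10 µM, reported as growth percent. They were then run as five 10-fold dilutions starting from a high concentration of 100 µM to give dose-response curves.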

[9] = Growth inhibition of human LOXIMVI cells incubated for 48 hrs by sulforhodamine B assay; details: LOX IMVI; outline: as §2
M14 = assay: Growth inhibition of human M14 cells incubated for 48 hrs by sulforhodamine B assay; details: M14, 48 h; outline: as §2
MDA-MB-435 = assay: Growth inhibition of human MDA-MB-435 cells incubated for 48 hrs by sulforhodamine B assay; details: MDA-MB-435, 48 h; outline: as §2
SK-MEL-2 = assay: Growth inhibition of human SK-MEL-2 cells incubated for 48 hrs by sulforhodamine B assay; details: SK-MEL-2, 48 h; outline: as §2
[10] = Growth inhibition of human OVCAR4 cells incubated for 48 hrs by sulforhodamine B assay; details: OVCAR-4, 48 h; outline: as §2
[11] = Growth inhibition of human OVCAR5 cells incubated for 48 hrs by sulforhodamine B assay; details: OVCAR-5, 48 h; outline: as §2
ACHN [12] = assay: Growth inhibition of human ACHN cells incubated for 48 hrs by sulforhodamine B assay; outline: as §2
[13] = Growth inhibition of human RXF393 cells incubated for 48 hrs by sulforhodamine B assay; details: RXF 393, 48 h
Outline: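 Run in the NCI 60-cell-line protocol, with 2-day drug exposure and sulforhodamine B read-out. Dose-response testing used five 10-fold dilutions starting from a high concentration of 100 µM.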

MCF7 [14] = assay: Growth inhibition of human MCF7 cells incubated for 48 hrs by sulforhodamine B assay; details: MCF7, 48 h; outline: as §2
MDA-MB-231 = assay: Growth inhibition of human MDA-MB-231 cells incubated for 48 hrs by sulforhodamine B assay; details: MDA-MB-231, 48 h; outline: as §2
K562 = assay: Growth inhibition of human K562 cells assessed as cell growth at 10 uM incubated for 48 hrs by sulforhodamine B assay relative to control; details: K562, 48 h, read-out: Activity; outline: as §1
A549 = assay: Growth inhibition of human A549/ATCC cells assessed as cell growth at 10 uM incubated for 48 hrs by sulforhodamine B assay relative to control; details: A549, 48 h, read-out: Activity; outline: as §1
NCI-H522 = assay: Growth inhibition of human NCI-H522 cells assessed as cell growth at 10 uM incubated for 48 hrs by sulforhodamine B assay relative to control; details: NCI-H522, 48 h, read-out: Activity; outline: as §1
[15] = Growth inhibition of human COLO205 cells assessed as cell growth at 10 uM incubated for 48 hrs by sulforhodamine B assay relative to control; details: COLO 205, 48 h, read-out: Activity; outline: as §1
[16] = Growth inhibition of human HCT15 cells assessed as cell growth at 10 uM incubated for 48 hrs by sulforhodamine B assay relative to control; details: HCT-15, 48 h, read-out: Activity; outline: as §1
[17] = read-out: pLC50 (the source's name) (converted)

Q: Which growth at 10 µM (KM12) does the source give for `CC(C)[C@@]12C[C@@H](NC(=O)CO)[C@@](C)(O1)[C@@H]1CC[C@@H](C)[C@H]1[C@@H]2OC(=O)/C=C/c1ccccc1` here?
A: The growth at 10 µM was 111%.

Q: What about the growth at 10 µM [1] of the same compound?
A: The growth at 10 µM was 59.6%.

Q: What about the growth at 10 µM (SK-MEL-5) of the same compound?
A: Its growth at 10 µM is 90.6%.

Q: And the growth at 10 µM [2]?
A: The growth at 10 µM was 106%.

Q: And the growth at 10 µM (NCI/ADR-RES)?
A: The growth at 10 µM was 42.9%.

Q: And the growth at 10 µM (786-0)?
A: The growth at 10 µM was 73.1%.

Q: What about the growth at 10 µM (ACHN [3]) of the same compound?
A: Its growth at 10 µM is 8.01%.

Q: What about the growth at 10 µM [4] of the same compound?
A: Its growth at 10 µM is 61.1%.

Q: And the growth at 10 µM [5]?
A: Its growth at 10 µM is 77.5%.

Q: What about the growth at 10 µM (MCF7 [6]) of the same compound?
A: Its growth at 10 µM is 94.4%.

Q: And the growth at 10 µM [7]?
A: The growth at 10 µM was 84.9%.

Q: What about the growth at 10 µM (MDA-MB-468) of the same compound?
A: The growth at 10 µM was 91.3%.

Q: What about the GI50 [8] of the same compound?
A: Its GI50 is 35.5 µM.

Q: And the LC50 [8]?
A: The LC50 was > 50.1 µM.

Q: And the TGI ([8]; read-out: pTGI (converted))?
A: Its TGI is > 50.1 µM.

Q: What about the GI50 (U-251) of the same compound?
A: Its GI50 is 15.5 µM.

Q: What about the LC50 (concentration giving 50% net cell kill) (U-251) of the same compound?
A: Its LC50 (concentration giving 50% net cell kill) is > 50.1 µM.

Q: What about the TGI (U-251; read-out: pTGI (converted)) of the same compound?
A: Its TGI is > 50.1 µM.

Q: What about the GI50 [9] of the same compound?
A: Its GI50 is 14.5 µM.

Q: And the LC50 [9]?
A: The LC50 was > 50.1 µM.

Q: What about the TGI ([9]; read-out: pTGI (converted)) of the same compound?
A: The TGI was > 50.1 µM.

Q: And the GI50 (M14)?
A: The GI50 was 16.6 µM.

Q: What about the LC50 (M14) of the same compound?
A: Its LC50 is > 50.1 µM.

Q: And the TGI (M14; read-out: pTGI (converted))?
A: Its TGI is > 50.1 µM.

Q: What about the GI50 (MDA-MB-435) of the same compound?
A: The GI50 was 18.2 µM.

Q: What about the LC50 (MDA-MB-435) of the same compound?
A: Its LC50 is > 50.1 µM.

Q: And the TGI (MDA-MB-435; read-out: pTGI (converted))?
A: The TGI was > 50.1 µM.

Q: What about the GI50 (SK-MEL-2) of the same compound?
A: The GI50 was 14.8 µM.

Q: What about the LC50 (SK-MEL-2) of the same compound?
A: Its LC50 is > 50.1 µM.

Q: And the TGI (SK-MEL-2; read-out: pTGI (converted))?
A: The TGI was 37.2 µM.

Q: What about the GI50 [10] of the same compound?
A: The GI50 was 17.8 µM.

Q: What about the LC50 (concentration killing 50% of cells) [10] of the same compound?
A: Its LC50 (concentration killing 50% of cells) is > 50.1 µM.

Q: What about the TGI ([10]; read-out: pTGI (converted)) of the same compound?
A: The TGI was > 50.1 µM.

Q: And the GI50 [11]?
A: The GI50 was 23.4 µM.

Q: What about the LC50 [11] of the same compound?
A: Its LC50 is > 50.1 µM.

Q: What about the TGI ([11]; read-out: pTGI (converted)) of the same compound?
A: The TGI was > 50.1 µM.

Q: What about the GI50 (ACHN [12]) of the same compound?
A: Its GI50 is 3.98 µM.

Q: What about the LC50 (concentration killing 50% of cells) (ACHN [12]) of the same compound?
A: Its LC50 (concentration killing 50% of cells) is > 50.1 µM.

Q: What about the TGI (ACHN [12]; read-out: pTGI (converted)) of the same compound?
A: The TGI was 35.5 µM.

Q: What about the GI50 [13] of the same compound?
A: The GI50 was 2.09 µM.

Q: What about the CC50 [13, 17] of the same compound?
A: Its CC50 is > 50.1 µM.

Q: And the TGI ([13]; read-out: pTGI (converted))?
A: The TGI was 24.5 µM.

Q: And the GI50 (MCF7 [14])?
A: The GI50 was 14.5 µM.

Q: And the CC50 (MCF7 [14]; [17])?
A: The CC50 was > 50.1 µM.

Q: And the TGI (MCF7 [14]; read-out: pTGI (converted))?
A: Its TGI is > 50.1 µM.

Q: And the GI50 (MDA-MB-231)?
A: Its GI50 is 24.5 µM.

Q: What about the CC50 (MDA-MB-231; [17]) of the same compound?
A: The CC50 was > 50.1 µM.

Q: And the TGI (MDA-MB-231; read-out: pTGI (converted))?
A: Its TGI is > 50.1 µM.

Q: What about the growth at 10 µM (K562) of the same compound?
A: Its growth at 10 µM is 86.6%.

Q: And the growth at 10 µM (A549)?
A: The growth at 10 µM was 91.7%.

Q: And the growth at 10 µM (NCI-H522)?
A: The growth at 10 µM was 76.9%.

Q: And the growth at 10 µM [15]?
A: Its growth at 10 µM is 96.4%.

Q: What about the growth at 10 µM [16] of the same compound?
A: Its growth at 10 µM is 108%.
